Assay outcomes: PubChem BioAssay, several laboratories
CSN deneddyl inh: inhibitors of CSN-mediated cullin deneddylation, primary screen, biochemical, fluorescence polarization, uHTS. Purified CSN, SCF-Nedd8-OG deneddylation. AID 651999, 2013. COP9 signalosome complex subunit 5 (Homo sapiens), Q92905. 0.38% of 360,000 active. inhibition, % at 12.5 µM;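 active = pattern-corrected inhibition above about 35%, with an unprinted fluorescence ratio check between 0.5 and 1.5, limit read from the data, passing the limit was not always enough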;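 also: 0% = enzyme with substrate and 100% = substrate without enzyme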
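Assay system: purified human Csn5 enzyme expressed in HEK293T cells; Input: 0.24 nM Csn5 enzyme, final concentration; Reagent: 10 nM SCFSkp2-Nedd8OG; Compound dosing: 12.5 µM single point; Times: reaction 90 min, room temperature; Technique: fluorescence polarization readout.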
IDE inh: human IDE inhibitors in live cells, primary screen, fluorescence polarization, HEK cells, FAbetaB substrate. Insulin-degrading enzyme (Homo sapiens), P14735. FAbetaB cleavage. inhibition, % at 5.59 µM. 0.41% of 320,000 active;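 active = percent inhibition above the average of all tested compounds plus 3 SD, set per screening campaign, cut at about 16% in these data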;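 also: IDE supplied by intact live HEK cells; FP after avidin binding of uncleaved biotin substrate so inhibition keeps polarization high; 0% = DMSO wells and 100% = 60 µM reference IDE inhibitor Ii1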
IDE act: human IDE activators in live cells, primary screen, fluorescence polarization, HEK cells, FAbeta-B substrate. Insulin-degrading enzyme (Homo sapiens), P14735. FAbeta-B cleavage; 0% vehicle, 100% cell-free pure enzyme wells. activation, % at 5.96 µM. 0.073% of 340,000 active. AID 493087, 2011;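 active = activation above the mean of all tested compounds plus 3 SD, set per screening campaign, cut at about 17% in these data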
HNF4A DNA FP: change in binding of human HNF4A to DNA, primary screen, biochemical, fluorescence polarization, FITC-DNA; 1 h; activity change, % at 10 µM; Hepatocyte nuclear factor 4-alpha (Homo sapiens), P41235; AID 1224865, 2016; 0.3% of 360,000 active; in the data active = activity change above about 30%, passing the limit was not always enough
Target sequence (P41235 whole entry, looked up): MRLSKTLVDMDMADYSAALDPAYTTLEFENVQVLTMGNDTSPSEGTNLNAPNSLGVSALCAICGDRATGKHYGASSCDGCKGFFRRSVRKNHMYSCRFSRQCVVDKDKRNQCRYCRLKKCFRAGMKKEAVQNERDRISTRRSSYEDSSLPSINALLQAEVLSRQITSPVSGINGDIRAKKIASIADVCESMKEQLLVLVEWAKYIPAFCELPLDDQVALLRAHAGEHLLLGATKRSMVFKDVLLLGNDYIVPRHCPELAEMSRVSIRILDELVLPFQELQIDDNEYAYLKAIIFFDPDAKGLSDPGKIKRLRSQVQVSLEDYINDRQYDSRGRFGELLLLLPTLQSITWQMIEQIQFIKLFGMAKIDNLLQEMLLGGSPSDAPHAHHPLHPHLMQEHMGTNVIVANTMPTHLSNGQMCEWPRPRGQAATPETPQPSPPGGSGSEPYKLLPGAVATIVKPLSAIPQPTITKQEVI
TPT1 inhibitor: Candida albicans TPT1 enzyme inhibitors, primary screen, biochemical, fluorescence polarization; tRNA 2'-phosphotransferase TPT1 (Candida albicans SC5314); recombinant caTPT1, FP RNA substrate dephosphorylation; inhibition, % at 5 µM; 0.81% of 300,000 active; AID 1962, 2009;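 active = inhibition above the mean of all tested compounds plus 3 SD, set per screening campaign, cut at about 24% in these data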;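 also: plate controls were DMSO alone for no effect and ferristatin control at 100 nM for full effect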
IDE inh confirm: human IDE inhibitors in live cells, confirmation, fluorescence polarization, HEK cells, FAbetaB substrate. shares compounds with IDE inh. inhibition, % at 5.59 µM. 51% of 1,200 active. FAbetaB cleavage;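 active = mean inhibition across triplicate wells above the cutoff set by the earlier primary insulin-degrading enzyme screen, cut at about 16% in these data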;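 also: 0% = DMSO wells and 100% = 60 µM reference IDE inhibitor Ii1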
HEK cytotox: cytotoxicity in HEK cells, cytotoxicity control for IDE inhibitor project, cell-based, luminescence. shares compounds with IDE inh. HEK293 cytotoxicity, ATP luminescence. inhibition, % at 5.59 µM. 28% of 1,200 active; in the data active = inhibition above about 22%;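 also: 0% = vehicle wells and 100% = reference cytotoxic drug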
Numbers without * were called inactive; nt = no result given. The list is not random: actives were taken first. Their share in the collection is about 1.4%.

SMILES	CSN deneddyl inh	IDE inh	IDE act	HNF4A DNA FP	TPT1 inhibitor	IDE inh confirm	HEK cytotox
O=C1/C(=C/c2cccc(F)c2)Oc2cc(O)ccc21	-3	7	-7	-3	24	nt	nt
COc1ccc(CNC(=O)COC(=O)c2ccc(F)c(S(=O)(=O)N3CCOCC3)c2)cc1	0	17*	-3	0	nt	1	7
Cc1sc2nc(C)n(/N=C/c3ccccc3)c(=O)c2c1C	-4	16*	-11	-7	-4	10	13
CC(=O)Oc1ccc(Cl)cc1/C=C/c1cc(OC(C)=O)c2ccccc2n1	nt	37*	nt	nt	22	89*	19
CCOC(=O)C1=C(CSc2nc(C)cc(C)c2C#N)OC(N)=C(C#N)C1c1cccs1 (stereo not drawn)	nt	23*	nt	nt	6	3	5
CCCCn1nnc(NC(=O)c2cc3ccccc3o2)n1	1	-3	-1	0	1	nt	nt
CC(C)(CC(=O)O)CC(=O)N1CCN(c2nc3ccc(Cl)cc3s2)CC1	0	16*	-30	0	-2	2	14
COc1cc(OC)cc(C2=Cc3ccccc3C(CC(=O)c3ccco3)N2c2ccc(-c3cncnc3)cc2)c1 (stereo not drawn)	-2	nt	nt	2	nt	nt	nt
O=c1[nH][nH]c(=O)c2nc(Nc3ccccc3)ncc12	7	nt	2	1	nt	nt	nt
CCc1sc(C(=O)Nc2nc(-c3ccccn3)cs2)cc1C	3	19*	-6	7	nt	6	50*
Cc1cccc(OCC(=O)NCC(=O)N/N=C/c2c(C)[nH]c3ccccc23)c1	-2	16*	0	-14	0	0	17
O=C(OCC(=O)N1CCc2ccccc21)[C@@H]1CC(O)CN1S(=O)(=O)c1ccc(Cl)cc1 (stereo partly drawn)	-5	-4	3	4	nt	nt	nt
CN1C(=O)c2cccc3c(N(C)C)ccc(c23)C1=O	8	46*	-45	9	10	52*	11
CCCCNC(=O)C(=O)N/N=C/c1ccc(OCc2ccccc2)cc1	-4	2	-3	1	0	nt	nt
CN(C)c1nc(SCC(=O)Nc2ccccc2)nc(N2CCOCC2)n1	-3	20*	-13	1	-1	16	8
CSCC[C@@H](CO)NC(=O)[C@H]1O[C@@H](n2ccc(N)nc2=O)[C@H](O)[C@@H]1O	0	nt	nt	1	nt	nt	nt
COCCn1c(N)c(C(=O)NCC2CCCO2)c2nc3ccccc3nc21 (stereo not drawn)	9	-1	-6	-1	-3	nt	nt
Cc1ccc(CCNC(=O)Cc2ccc(NC3=NC4CS(=O)(=O)CC4S3)cc2)cc1 (stereo not drawn)	7	17*	-21	1	-1	8	6
N#Cc1ccc(CSc2nnc(-c3cccnc3)n2-c2ccccc2)cc1	4	19*	-27	-1	5	11	28*
COc1ccc(C2=Nc3ccccc3N(C(=O)c3ccc4ncccc4c3)C2C(=O)NC2CCCC2)cc1 (stereo not drawn)	-7	nt	nt	3	nt	nt	nt
CCOCCCNC(=S)N1CCCN(c2nc3cc(C)c(C)cc3cc2C#N)CC1	6	21*	-9	6	-3	5	17
CCCCn1nnc(NC(=O)c2ccc(-c3ccccc3)cc2)n1	-4	18*	-12	0	1	7	55*
CCCn1c(N)c(C(=O)CSc2nnc(-c3c[nH]c4ccccc34)n2C2CC2)c(=O)[nH]c1=O	-2	1	4	2	nt	nt	nt
CCOc1ccc(Nc2ccnc3cc(Cl)ccc23)cc1	-4	17*	-16	1	-2	15	36*
CC(C)C(=O)N(c1ccc2oc(=O)sc2c1)S(=O)(=O)c1ccccc1	-4	25*	-22	-2	-1	3	8
SMILES	CSN deneddyl inh	IDE inh	IDE act	HNF4A DNA FP	TPT1 inhibitor	IDE inh confirm	HEK cytotox
Cc1ccc(Nc2cnn(C34CC5CC(CC(CC(=O)O)(C5)C3)C4)c(=O)c2Cl)cc1C	-4	32*	-24	-4	1	25*	9
COc1ccc(Br)cc1/C=N/NC(=O)CNC(=O)C1COc2ccccc2O1 (stereo not drawn)	-4	30*	-22	4	-4	23*	2
Cc1cccc(C(=O)Nc2ccnc(-c3ccncc3)n2)c1	4	51*	-22	-4	2	27*	8
CN(CCOc1ccc(Cl)c(Cl)c1)Cc1ccccc1	8	0	4	2	-2	nt	nt
COc1cc(/C=C2/SC(=NCc3ccccc3)N(Cc3ccccc3)C2=O)ccc1O	6	38*	-38	4	16	57*	15
O=C(NCc1ccccc1)C(C1CC1)n1c(CSCCOc2ccccc2)nc2ccccc21 (stereo not drawn)	-7	nt	nt	-3	nt	nt	nt
COc1ccc2[nH]c3c(N4CC(C)OC(C)C4)ncnc3c2c1 (stereo not drawn)	nt	17*	nt	nt	5	7	11
Cc1ccc(S(=O)(=O)N2CCC(C(=O)N3CCc4ccccc43)CC2)cc1C	-6	nt	1	0	nt	nt	nt
CCOC(=O)[C@]12CCC=C1N(CCC1=CCCCC1)C(=O)[C@H](CC(=O)N1CCCC1)C2	-5	nt	nt	4	nt	nt	nt
COC(=O)C1=C(O)/C(=C\c2ccc(CNS(=O)(=O)c3ccc(Cl)cc3)o2)N=C1C	12	1	0	9	3	nt	nt
CC(=O)Nc1ccc(CNc2nc3cc(-c4ccsc4)sc3c(=O)n2C)cc1	4	nt	nt	1	nt	nt	nt
OCC1(CO)COC(CCc2ccccc2)=N1	1	-1	0	1	-3	nt	nt
COc1cc2[nH]c3c(N4CCN(c5ccc(Cl)cc5)CC4)ncnc3c2cc1OC	2	52*	-29	4	-5	27*	38*
CN1CCc2c(sc(NC(=O)c3ccco3)c2C(N)=O)C1	3	0	6	0	10	nt	nt
C[C@@H]1O[C@H](C2CCCC2)Cc2[nH]c(=S)[nH]c(=O)c21	-1	nt	nt	-1	nt	nt	nt
O=C(NCc1ccc(Cl)cc1)c1ccc(-c2ccc(F)c(F)c2)c2ccoc12	2	nt	nt	1	nt	nt	nt
O=C(Nc1ccccc1)c1cn2ccccc2n1	-5	0	3	0	0	nt	nt
Cc1cccc(N2CCN(C(=O)CSCc3c(C)noc3C)CC2)c1C	1	17*	-3	0	-3	0	65*
CC1=C(C(=O)N(C)C)CC(CC(=O)NCCN2CCOCC2)C(=O)N1CCCN1CCCC1=O (stereo not drawn)	-7	nt	nt	-5	nt	nt	nt
Cc1ccc(C2=NN=C(NC(=O)CSc3nncn3C)SC2)cc1	-2	24*	-19	0	-2	12	11
